HUVEC prolif 384: inhibitors of HUVEC proliferation, primary screen, cell-based, 384-well; CellTiter-Glo luminescence, 72 h; hits give low values; viability, % at 10 µM (by protocol); 86,000 compounds, 1.1% hits;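 active = viability at or below 30%; inactive = viability above 30%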
H69AR growth 86K: proliferation blockers of H69AR lung cancer cells, primary screen, cell-based, human, 86K library; viability, % at 10 µM; 85,000 compounds, 6% hits; AID 598, 2007; H69AR lung tumor viability, ATP luminescence, 72 h; hits give low values;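 active = viability at or below 40%; inactive = viability above 40%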;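 note: multidrug resistant small cell line overexpressing MRP-1 efflux transporter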
HCT116 bCat-KO: primary screen for growth suppressors in beta-catenin knockout HCT116 cells (colon tumor, human); viability, % at 10 µM; 140,000 compounds, 1.5% hits; AID 818, 2007; HCT116 beta-catenin knockout viability, CellTiter-Glo, 60 h; hits give low values;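 active = viability at or under a set limit, the compound median less 4 SD, cut at about 6% in these data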
Pyk2 oligo antag: antagonists of Pyk2 self-association, primary screen, Q293 cells, FERM NanoBiT luminescence, HTS; hits give low values; z-score (the deposit names both 25 µM and 10 µM); 99,000 compounds, 0.83% hits; AID 1347419, 2020;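 active = Z-score of -3 or lower, scaled per plate to the spread of control and sample wells; inactive = z-score above -3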;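 note: negative z-score means lost luminescence so less FERM oligomerization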
Target sequence (Q14289 whole entry, looked up): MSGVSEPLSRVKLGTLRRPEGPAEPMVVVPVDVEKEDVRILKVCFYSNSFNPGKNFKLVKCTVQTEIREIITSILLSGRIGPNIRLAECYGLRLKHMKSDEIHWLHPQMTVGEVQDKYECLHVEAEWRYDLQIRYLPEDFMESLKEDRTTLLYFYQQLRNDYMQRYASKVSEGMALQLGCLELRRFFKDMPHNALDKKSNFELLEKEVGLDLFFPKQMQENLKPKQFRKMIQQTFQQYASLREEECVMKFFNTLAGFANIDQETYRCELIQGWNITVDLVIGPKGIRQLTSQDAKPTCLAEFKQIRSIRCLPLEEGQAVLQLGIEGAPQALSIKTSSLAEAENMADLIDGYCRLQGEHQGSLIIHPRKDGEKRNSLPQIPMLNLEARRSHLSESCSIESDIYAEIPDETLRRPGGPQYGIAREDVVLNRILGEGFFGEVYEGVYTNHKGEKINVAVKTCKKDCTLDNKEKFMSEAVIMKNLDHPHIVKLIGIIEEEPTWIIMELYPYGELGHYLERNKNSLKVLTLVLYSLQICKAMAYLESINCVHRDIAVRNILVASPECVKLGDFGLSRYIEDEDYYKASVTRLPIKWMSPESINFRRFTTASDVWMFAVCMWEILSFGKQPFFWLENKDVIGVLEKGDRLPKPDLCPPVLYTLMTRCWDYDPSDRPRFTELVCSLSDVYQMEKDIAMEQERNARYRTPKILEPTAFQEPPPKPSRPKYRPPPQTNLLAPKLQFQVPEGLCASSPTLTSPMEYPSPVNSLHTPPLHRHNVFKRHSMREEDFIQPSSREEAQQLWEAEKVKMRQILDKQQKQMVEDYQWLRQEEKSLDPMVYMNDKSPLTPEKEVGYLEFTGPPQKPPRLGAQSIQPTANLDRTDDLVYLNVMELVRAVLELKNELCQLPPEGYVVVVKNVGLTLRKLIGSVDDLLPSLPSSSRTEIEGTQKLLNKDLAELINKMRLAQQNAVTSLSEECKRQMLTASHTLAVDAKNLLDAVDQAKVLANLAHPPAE
Fibroblast inh: antiproliferative effect on LL 47 fibroblasts – human, LL 47 cells, CellTiter-Glo luminescence, primary screen; LL 47 human lung fibroblast viability, ATP luminescence; hits give low values; 85,000 compounds, 1.1% hits; viability, % at 10 µM; AID 719, 2007;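 active = viability at or below 50% in the single dose screen; inactive = viability above 50%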;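 note: compound exposure lasted 72 h before the ATP readout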
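material = human LL 47 lung fibroblast cells | dosing = compounds added from tenfold dosing solution, 0.1% DMSO final | timing = overnight cell rest, 72 h compound treatment at 37 °C | measured by = CellTiter-Glo luminescence measuring cellular ATP | evaluation = % viability versus median cells-only luminescence | control set = cell-only wells, no compound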
HCT116 PTEN-null: growth suppression of PTEN-null HCT116, primary screen, cell-based, CellTiter-Glo. HCT116 PTEN-null viability, 60 h; hits give low values. viability, % at 10 µM. 140,000 compounds, 1.2% hits. AID 827, 2007;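 active = viability at or below a set limit, 4 SD under the median of all tested compounds, cut at about 3.7% in these data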;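 note: PTEN knockout HCT116 line with beta catenin targeted HCT116 as companion control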
Numbers stand for hits; – = inactive; · = not tested or not shown. Only a selection was taken, and hits are over-represented in it overall.

SMILES	HUVEC prolif 384	H69AR growth 86K	HCT116 bCat-KO	Pyk2 oligo antag	Fibroblast inh	HCT116 PTEN-null
C/C(=N\Nc1nc(C)cc(=O)[nH]1)C1CC1	·	·	–	·	·	–
CC1CCCCC1NC(=O)c1cc2ccccc2o1 (stereo unspecified)	·	·	–	·	·	–
O=C(NCCOc1ccccc1F)c1cc(F)c(F)cc1Cl	·	·	–	·	·	–
Cc1nn(-c2ccccc2)c(C)c1C(=O)OCC(=O)NC(=O)NC1CCCC1	–	–	–	-3.4	–	–
COc1ccc(CCNC(=O)C2CCN(Cc3nc(-c4ccccc4C)oc3C)CC2)cc1OC	–	–	–	–	–	–
CCOC(=O)C1=C(c2ccccc2)NC(=S)NC1c1cc([N+](=O)[O-])ccc1OC (stereo unspecified)	·	·	–	-4.02	·	–
COc1cccc(-c2cc(C(=O)N3CCN(c4ncccn4)CC3)c3ccccc3n2)c1	–	18.9	–	–	–	–
O=C(Nc1cccc(C(F)(F)F)c1)N(Cc1ccc(Cl)cc1)CC(O)C(F)(F)F (stereo unspecified)	·	·	–	–	·	–
CCOC(=O)c1cccc(NC(=O)CSc2nc3ccccc3c(=O)n2CC)c1	–	40.0	–	–	–	–
CCC(=O)Nc1ccc(C(=O)NNC(=O)COc2cccc(C)c2)cc1	·	·	–	·	·	–
CCN1CCN(C(=S)NC(C)c2ccccc2)CC1 (stereo unspecified)	·	·	–	·	·	–
Cc1sc(NC(=O)c2cc(-c3ccc(Cl)cc3)nc3ccccc23)c(C(N)=O)c1C	·	·	3.9	–	·	1.0
Cc1cccc(Oc2nc(-c3ccccc3)cc(C)c2S(C)(=O)=O)c1C	–	–	–	–	–	–
O=C(NCc1cccnc1)c1ccc(COc2ccc3c(c2)CCC3)o1	–	6.4	–	–	–	–
CC(C)(C)C1=C(C#N)C(c2cccnc2)C(C#N)=C(N)O1 (stereo unspecified)	·	·	–	·	·	–
CCc1ccc2[nH]c(=O)c(CN(Cc3ccco3)S(=O)(=O)c3ccc4c(c3)OCCO4)cc2c1	–	22.7	–	–	–	–
O=C1c2[nH]nc(-c3ccccc3O)c2C(c2ccc(F)cc2)N1CC1CCCO1 (stereo unspecified)	–	–	–	–	–	–
CCN(CC)c1ccc(-c2nn3c(-c4ccccc4OC)nnc3s2)cc1	12.3	11.7	3.3	-4	38.5	2.1
COc1ccc(OC)c(-n2c(SCC(=O)Nc3cc(C)on3)nnc2-c2c[nH]c3ccccc23)c1	–	–	–	·	–	–
Cc1cc2nc(-c3ccc(SCC(=O)N4CCN(C(=O)c5ccco5)CC4)nc3)[nH]c2cc1C	–	12	–	–	–	–
CCc1ccc2c(c1)C1(C(=O)N2)N2CCCC2C(C(=O)c2ccc3ccccc3c2)C12C(=O)Nc1ccccc12 (stereo unspecified)	·	·	1.3	·	·	1.1
COc1cccc(-n2c(=O)c3cc(OC)c(OC)cc3n(CC(=O)Nc3cc(C)[nH]n3)c2=O)c1	·	·	–	–	·	–
COc1ccc(C(=O)N2CCN(c3nc4cc(C)ccc4cc3C#N)CC2)c(OC)c1	–	–	–	–	–	–
O=C(COC(=O)c1cccc(NS(=O)(=O)c2ccc(F)c(F)c2)c1)NC(=O)NC1CCCCC1	·	·	–	·	·	–
COc1ccc(C2=CC(c3c(C)nn(-c4ccccc4)c3Cl)n3nnnc3N2)cc1OC (stereo unspecified)	–	24.5	–	–	–	–
SMILES	HUVEC prolif 384	H69AR growth 86K	HCT116 bCat-KO	Pyk2 oligo antag	Fibroblast inh	HCT116 PTEN-null
Cc1cc2c(cc1C)CSC(c1ccccc1O)SC2	–	–	–	–	–	–
Cc1c(NC(=O)c2nn3c(C(F)(F)F)cc(-c4ccccc4)nc3c2Cl)c(=O)n(-c2ccccc2)n1C	·	·	–	·	·	–
Cc1cc(N2CCOCC2)ccc1/C=C\[N+](=O)[O-]	·	·	4.4	·	·	–
Cc1cc(C(=O)N/N=C/c2cc(Br)cc(Br)c2OC(=O)c2ccccc2)n[nH]1	·	·	5.1	·	·	–
CCCc1cc(O)c2c(C)cc(=O)oc2c1	–	–	–	–	–	–
Cc1ccc(-c2cc(-c3ccccc3O)nc(N/N=C/c3cccnc3)n2)cc1	·	·	4.0	–	·	2.9
O=C(COc1cccc2cccnc12)Nc1nccs1	–	–	–	–	–	–
OCc1ccccc1N=c1ssnc1Cl	–	–	–	·	–	–
N#Cc1c(N2CCCC(O)C2)nc(N)c2c(N)nc3c(c12)CC(=O)N3C12CC3CC(CC(C3)C1)C2 (stereo unspecified)	16	3.3	–	–	–	–
C#CCSc1nnc(-c2ccc(OC)cc2)o1	–	18.8	–	–	–	–
CC1=C(C(=O)OC2CCCCCCC2)C(c2cc3c(cc2Br)OCO3)CC(=O)N1 (stereo unspecified)	5.0	5.8	–	–	–	–
O=C(/C=C/c1ccc(N2CCCCC2)c([N+](=O)[O-])c1)c1ccc(S(=O)(=O)N2CCCC2)cc1	·	·	0.9	·	·	0.7
CCC(NC(=O)Nc1nnc(C(F)(F)F)s1)(C(F)(F)F)C(F)(F)F	22.8	6.0	2.1	–	28.6	2.5
O=[N+]([O-])c1ccc(/C=N/NC(=S)Nc2ccccc2C(F)(F)F)o1	·	·	–	·	·	–
Cn1nc([N+](=O)[O-])nc1Sc1nnc(-c2ccccc2)o1	–	2.6	3.4	–	–	2.6
CCC(=O)N1CCN(c2ccccc2NC(=O)COc2cc(C)ccc2C(C)C)CC1	–	36	–	–	–	–
CCCCCCc1nc2ccccc2c(=O)n1NC(=O)c1c(O)c2cccc3c2n(c1=O)CCC3	–	24.8	–	·	–	–
Cc1nn(CC(=O)c2ccccc2)c(=O)c2nn(-c3ccccc3F)c(C)c12	·	·	–	·	·	–
O=C(Nc1nnc(-c2ccccc2Cl)s1)C1CCN(S(=O)(=O)c2ccc(Cl)cc2)CC1	·	·	–	·	·	–
COc1ccc(C(=O)n2c(-c3ccco3)nc3ccccc32)cc1	–	24	–	–	–	–
COc1ccc(CNC(=O)CSc2nnc(Cn3nnc4ccccc43)n2C)cc1	–	–	–	–	–	–
CC/C(O)=C1\C(=O)CC(c2ccccc2)CC1=NC(C)C (stereo unspecified)	·	·	–	·	·	–
Cc1nc2ncnn2c(N2CCC(C(=O)NC3CCCC3)CC2)c1Cc1ccccc1	–	–	–	–	–	–
Cc1ccc(N2CCN(C(=O)c3ccccc3)CC2)c(C)c1	–	–	–	–	–	–
Cn1c(=O)c2ncn(CC(=O)Nc3cccc(-c4nc5ccccc5s4)c3)c2n(C)c1=O	·	·	–	–	·	–
SMILES	HUVEC prolif 384	H69AR growth 86K	HCT116 bCat-KO	Pyk2 oligo antag	Fibroblast inh	HCT116 PTEN-null
COc1ccc(CNC(=O)COc2ccc([N+](=O)[O-])cc2)cc1	·	·	–	–	·	–
CCOc1ccc(N(C(C)=O)c2nc(C)cc(C)c2C#N)cc1	–	–	–	–	–	–
Cc1ccccc1Cn1ccc(-c2ccc(Cl)cc2)c(C#N)c1=O	·	·	–	–	·	–
Cc1ccc(NC(=O)C2CCN(S(C)(=O)=O)CC2)cc1	–	–	–	–	–	–
Nc1nc2ccc(S(=O)(=O)N3CCCCC3)cc2s1	–	0.7	–	·	47	–
c1ccc(-c2ccc3c(c2)c2c4n3CCN=C4CCC2)cc1	28	24	–	–	–	–

Screening data as filed in PubChem.
